From ChEMBL document CHEMBL4190200, “Inhibition Potential of Cycloartane-Type Glycosides from the Roots of Cimicifuga dahurica against Soluble Epoxide Hydrolase” (J Nat Prod, 2017)
pIC50: −log10 of the molar value. Active and inactive are the calls of the source. The calls are words filed in the database; no cut-off is given here.

Key:
[1] = target: T1, Bifunctional epoxide hydrolase 2 (Homo sapiens, UniProt P34913); assay: Inhibition of soluble epoxide hydrolase (unknown origin) using PHOME as substrate measured for 1 hr by fluorescence assay
T1 sequence (P34913 whole entry): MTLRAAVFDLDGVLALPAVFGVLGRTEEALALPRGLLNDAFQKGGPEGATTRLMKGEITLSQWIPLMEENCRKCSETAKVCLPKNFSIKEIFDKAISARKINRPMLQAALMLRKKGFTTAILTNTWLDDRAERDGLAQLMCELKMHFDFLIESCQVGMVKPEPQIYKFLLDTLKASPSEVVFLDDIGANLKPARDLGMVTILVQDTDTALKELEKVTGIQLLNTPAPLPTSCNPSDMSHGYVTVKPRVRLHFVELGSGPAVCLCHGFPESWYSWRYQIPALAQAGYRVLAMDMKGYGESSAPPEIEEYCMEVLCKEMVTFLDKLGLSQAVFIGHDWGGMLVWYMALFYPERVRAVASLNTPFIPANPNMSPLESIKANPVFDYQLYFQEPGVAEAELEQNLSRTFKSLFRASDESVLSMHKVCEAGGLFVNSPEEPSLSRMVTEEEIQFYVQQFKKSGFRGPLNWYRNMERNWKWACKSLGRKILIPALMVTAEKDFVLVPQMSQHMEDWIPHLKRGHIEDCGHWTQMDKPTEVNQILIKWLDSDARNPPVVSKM

[2] = target: T2, Bifunctional epoxide hydrolase 2 (Homo sapiens) (UniProt P34913); assay: Inhibition of soluble epoxide hydrolase (unknown origin) using PHOME as substrate at 100 uM measured for 1 hr by fluorescence assay relative to control
T2 sequence (whole entry): T1 sequence (P34913 whole entry)
In short: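 sEH (31.6 ng/mL) mixed with compound in MeOH in 25 mM Bis-Tris-HCl, pH 7.0, with 0.1 mg/mL BSA; 40 μM PHOME substrate (stock added) started the reaction at 37 °C. Fluorescence read at ex 330/em 465 nm for 1 h. Activity (%) taken from the signal change between 0 and 40 min, relative to the uninhibited control. Positive control AUDA.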

[3] = target: T2, Bifunctional epoxide hydrolase 2 (Homo sapiens); assay: Competitive inhibition of soluble epoxide hydrolase (unknown origin) using PHOME as substrate measured for 1 hr by Lineweaver-Burk plot analysis
[4] = target: T2, Bifunctional epoxide hydrolase 2 (Homo sapiens); assay: Non-competitive inhibition of soluble epoxide hydrolase (unknown origin) using PHOME as substrate measured for 1 hr by Lineweaver-Burk plot analysis
[5] = target: T2, Bifunctional epoxide hydrolase 2 (Homo sapiens); assay: Mixed inhibition of soluble epoxide hydrolase (unknown origin) using PHOME as substrate measured for 1 hr by Lineweaver-Burk plot analysis

| SMILES | pIC50 [1] | inhibition [2] [%] | inhibition mode [3] | inhibition [4] | inhibition [5] |
| --- | --- | --- | --- | --- | --- |
| C[C@@H]1C[C@H]([C@@H](O)C(C)(C)O)O[C@]2(O)[C@H]1[C@@]1(C)CC[C@@]34C[C@@]35CC[C@H](O[C@@H]3OC[C@@H](O)[C@H](O)[C@H]3O)C(C)(C)[C@@H]5CC=C4[C@]1(C)[C@H]2O | 4.97 | 84.8 | Active |  |  |
| CC(=O)O[C@H]([C@H]1C[C@@H](C)[C@H]2[C@@](O)(O1)[C@H](O)[C@@]1(C)[C@@H]3CC[C@H]4C(C)(C)[C@@H](O[C@@H]5OC[C@@H](O)[C@H](O)[C@H]5O)CC[C@@]45C[C@@]35CC[C@]21C)C(C)(C)O | 6.40 | 66.1 | Active |  |  |
| CC(=O)OC(C)(C)[C@H]1O[C@@]23O[C@@H]1C[C@@H](C)[C@@H]2[C@@]1(C)CC[C@@]24C[C@@]25CC[C@H](O[C@@H]2OC[C@@H](O)[C@H](O)[C@H]2O)C(C)(C)[C@@H]5CC=C4[C@]1(C)[C@H]3O | 4.62 | 76.7 | Active |  |  |
| CC(=O)O[C@H]1[C@H](O[C@H]2CC[C@]34C[C@]35CC[C@]3(C)[C@H]6[C@H](C)C[C@H]7O[C@@]6(O[C@H]7C(C)(C)O)[C@H](O)[C@@]3(C)C5=CC[C@H]4C2(C)C)OC[C@@H](O)[C@@H]1O | 4.22 | 64.9 |  |  |  |
| C[C@@H]1CC(=O)[C@H](O)[C@]2(O)[C@H]1[C@@]1(C)CC[C@@]34C[C@@]35CC[C@H](O[C@@H]3OC[C@@H](O)[C@H](O)[C@H]3O)C(C)(C)[C@@H]5CC=C4[C@]1(C)[C@H]2O | 5.07 | 69.6 |  | Active |  |
| C[C@@H]1C[C@]23OCC(C)(O)[C@H]2O[C@@]2(O3)[C@H]1[C@@]1(C)CC[C@@]34C[C@@]35CC[C@H](O[C@@H]3OC[C@@H](O)[C@H](O)[C@H]3O)C(C)(C)[C@@H]5CC=C4[C@]1(C)[C@H]2O (some centres undefined) | 4.84 | 63.2 |  |  | Active |
| C[C@@H]1C[C@H]2O[C@]3(O[C@H]2C(C)(C)O)[C@H]1[C@@]1(C)[C@H](O)C[C@@]24C[C@@]25CC[C@H](O[C@@H]2OC[C@@H](O)[C@H](O)[C@H]2O)C(C)(C)[C@@H]5CC=C4[C@]1(C)[C@H]3O | 4.73 | 61.9 |  | Active |  |

Results, then the molecule that gave them:

| pIC50 [1] | inhibition [2] [%] | inhibition mode [3] | inhibition [4] | inhibition [5] | SMILES |
| --- | --- | --- | --- | --- | --- |
| 5.36 | 70.2 | Active |  |  | C[C@H]1[C@H]2[C@@H](O[C@@]3(O)[C@@H]1OC(C)(C)[C@H]3O)[C@H](O)[C@@]1(C)[C@@H]3CC[C@H]4C(C)(C)[C@@H](O[C@@H]5OC[C@@H](O)[C@H](O)[C@H]5O)CC[C@@]45C[C@@]35CC[C@]21C |
| 5.28 | 72.4 |  | Active |  | CC(=O)O[C@H](C[C@@H](C)[C@H]1C(=O)[C@H](O)[C@@]2(C)C3=CC[C@H]4C(C)(C)[C@@H](O[C@@H]5OC[C@@H](O)[C@H](O)[C@H]5O)CC[C@@]45C[C@@]35CC[C@]12C)[C@@H](O)C(C)(C)O |
| 6.40 | 75.6 | Active |  |  | COC(C)(C)[C@H]1O[C@@]23O[C@@H]1C[C@@H](C)[C@@H]2[C@@]1(C)CC[C@@]24C[C@@]25CC[C@H](O[C@@H]2OC[C@@H](O)[C@H](O)[C@H]2O)C(C)(C)[C@@H]5CC=C4[C@]1(C)[C@H]3O |
